SENP6 inh = blocks the human protease SENP6. Recombinant SENP6 catalytic domain, aminoluciferin luminescence. inhibition, % at 10 µM. hit rate 1.8% among 330,000. AID 2599;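 active means inhibition above about 50% at the single tested dose, limit read from the data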
Target sequence (Q9GZR1 628-1112 limits assumed): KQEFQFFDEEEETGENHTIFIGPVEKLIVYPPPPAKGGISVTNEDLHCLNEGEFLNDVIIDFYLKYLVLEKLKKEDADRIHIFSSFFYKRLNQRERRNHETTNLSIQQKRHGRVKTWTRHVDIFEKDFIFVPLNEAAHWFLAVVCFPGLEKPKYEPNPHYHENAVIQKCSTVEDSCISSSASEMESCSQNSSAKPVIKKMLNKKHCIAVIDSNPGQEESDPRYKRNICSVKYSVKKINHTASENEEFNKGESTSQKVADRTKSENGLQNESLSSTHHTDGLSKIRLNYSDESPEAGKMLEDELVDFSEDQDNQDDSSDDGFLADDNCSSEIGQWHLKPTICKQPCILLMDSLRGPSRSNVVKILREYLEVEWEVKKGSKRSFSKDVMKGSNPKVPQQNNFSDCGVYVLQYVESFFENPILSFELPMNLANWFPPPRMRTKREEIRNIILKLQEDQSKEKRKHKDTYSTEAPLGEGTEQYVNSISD
SENP7 inh = inhibitors of human SENP7 protease. Q9BQF6. recombinant SENP7, Z-RLRGG-aminoluciferin luminescence, 40 min. inhibition, % at 5 µM. hit rate 1.5% among 330,000;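 active means inhibition above about 50% at the single test dose, limit read from the data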
SENP8 block-1 = blocks the human protease SENP8; purified SENP8, Z-RLRGG-aminoluciferin cleavage, luminescence; Q96LD8; hit rate 1.2% among 330,000; inhibition, % at 10 µM; in the data active means inhibition above about 50%
Target sequence (Q96LD8 whole entry, looked up): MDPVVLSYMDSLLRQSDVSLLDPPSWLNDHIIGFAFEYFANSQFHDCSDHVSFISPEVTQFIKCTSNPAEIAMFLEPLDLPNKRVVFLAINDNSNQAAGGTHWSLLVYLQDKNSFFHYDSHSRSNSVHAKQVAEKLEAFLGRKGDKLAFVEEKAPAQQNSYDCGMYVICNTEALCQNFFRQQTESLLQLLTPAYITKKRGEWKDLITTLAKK
SENP8 block-2 = inhibitors of human SENP8 protease; Q96LD8; recombinant SENP8, Nedd8 substrate fluorescence; inhibition, % at 20 µM; AID 602440; hit rate 0.64% among 360,000; in the data active means inhibition mostly above about 40%, no sharp cut-off; inactive means mostly below about 27%
Apaf1 inhib = human Apaf-1 inhibition; reconstituted apoptosome caspase-3 activity, DEVD-Rh110 fluorescence; inhibition, % at 20 µM; hit rate 0.71% among 330,000; active means inhibition of at least 40% at 20 µM
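Assay system: Apoptosome proteins | Medium: pH 7.5 Hepes buffer with CHAPS, BSA, DTT | Also added: Cytochrome c and DEVD-Rh110 substrate | Times: 30 min plus 50 min, RT | Detection: Rhodamine 110 fluorescence at Ex 480/Em 540 nm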
UBC13 inh = human UBC13 polyubiquitination inhibition. inhibition, % at 20 µM. P61088. UBC13 polyubiquitin chain formation, TR-FRET. hit rate 0.47% among 330,000. AID 485273; in the data active means inhibition above about 45%, passing the limit was not always enough
Casp3 UBC13 ctr = inhibits human caspase-3 in UBC13 counter-screen; shares compounds with UBC13 inh; Recombinant caspase-3, Caspase-Glo 3/7 luminescence, 60 min; inhibition, % at 20 µM; hit rate 4% among 1,400; AID 488856;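 active means mean inhibition across replicates above about 26%, limit read from the data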
UBC13 confirm = confirmation of human UBC13 polyubiquitin inhibitors; inhibition, % at 10 µM; hit rate 68% among 1,400; UBC13 polyubiquitination, TR-FRET, biochemical; shares compounds with UBC13 inh; in the data active means inhibition above about 45%
Of the large screens only hits and unclear results are named; the others gave an inactive call (follow-up assays come after a bar, where shown). Compounds with a hit are over-represented: about 3.1% of the library has one in this group of screens.

O=C(NC1CCCCC1)c1nc(-c2c(F)cccc2F)oc1-c1ccccc1	none (no result: SENP6 inh, SENP7 inh, SENP8 block-1, Apaf1 inhib, UBC13 inh)
COc1ccc(S(=O)(=O)NC(=O)C2(C)CCN2C(=O)c2c(C)noc2C)cc1 (stereo not drawn)	none (no result: SENP6 inh, SENP7 inh, SENP8 block-1, Apaf1 inhib, UBC13 inh)
O=C(NCCCN1CCCC1)c1ccc(Cn2c(=S)[nH]c3ccc(Br)cc3c2=O)cc1	UBC13 inh 48 (no result: SENP8 block-2) | Casp3 UBC13 ctr inactive | UBC13 confirm inconclusive
Cc1ccc(CN2CCC(CNC(=O)c3ccc(NC(=O)C4=CSCCO4)cc3)CC2)cc1	UBC13 inh 72 | Casp3 UBC13 ctr inactive | UBC13 confirm 96
Cc1ccccc1CNC(=O)CCCC(=O)n1nc(C)c2ccccc21	UBC13 inh 45.7 | Casp3 UBC13 ctr inactive | UBC13 confirm 62.9
CCC(C)[C@H]1CN=C(N)N1CCc1cccc2ccccc12 (stereo partly drawn)	UBC13 inh 45.1 | Casp3 UBC13 ctr inactive | UBC13 confirm 50.8
Cc1cccc(N(C(=O)c2snc(C(N)=O)c2N)C(C(=O)NC2CCCC2)c2ccco2)c1 (stereo not drawn)	UBC13 inh 79 | Casp3 UBC13 ctr inactive | UBC13 confirm 76
COc1ccc(C[C@H]2CN3C(=NC[C@@H]3C(C)C)N2CCNC(=O)CCC2CCCCC2)cc1	UBC13 inh 53 | Casp3 UBC13 ctr inactive | UBC13 confirm inactive
CC(=O)NCCNc1nc2cc(-c3cnn(CCC(C)C)c3)sc2c(=O)n1C	none (no result: SENP6 inh, SENP7 inh, SENP8 block-1, Apaf1 inhib, UBC13 inh)
COc1cc(-c2cc(C(=O)Nc3ccc(S(N)(=O)=O)cc3)c3ccccc3n2)cc(OC)c1OC	UBC13 inh 60 | Casp3 UBC13 ctr inactive | UBC13 confirm 48
CCOc1ccc(N(C(=O)c2snc(C(N)=O)c2N)C(C(=O)NCC2CCCO2)c2ccc(C)o2)cc1 (stereo not drawn)	UBC13 inh 74 | Casp3 UBC13 ctr inactive | UBC13 confirm 82
COc1ccc(C[C@H]2CN3C(=NC[C@H]3Cc3ccccc3)N2CCNC(=O)CCC2CCCCC2)cc1	UBC13 inh 66.4 | Casp3 UBC13 ctr inactive | UBC13 confirm 62.3
Cc1c(NC(=O)CCCCCN2C(=O)c3ccccc3C2=O)c(=O)n(-c2ccccc2)n1C	UBC13 inh 106 | Casp3 UBC13 ctr inactive | UBC13 confirm 110
O=C(CCC(=O)N1CCOc2ccc(Cl)cc21)NCCCN1CCC(Cc2ccccc2)CC1	UBC13 inh 92 | Casp3 UBC13 ctr inactive | UBC13 confirm 92
CCOC(=O)c1cccc(Nc2nc(-c3cccnc3)nc3ccccc23)c1	UBC13 inh 60 | Casp3 UBC13 ctr inactive | UBC13 confirm 70
CCc1nc2ccc(C(=O)NCCOc3ccc(OC)cc3)cn2c1N(CCC(C)C)CCN(C)C	none (no result: SENP6 inh, SENP7 inh, SENP8 block-1, Apaf1 inhib, UBC13 inh)
CCn1c(=O)c(C(=O)NCCN2CCCCC2)c(O)c2ccccc21	UBC13 inh 48.0 | Casp3 UBC13 ctr inactive | UBC13 confirm 55.3
Cc1ccccc1NS(=O)(=O)c1ccc(C(=O)NCc2ccccc2CN2CCCC2)cc1	none (no result: SENP6 inh, SENP7 inh, SENP8 block-1, Apaf1 inhib, UBC13 inh)
Cc1ccc(S(=O)(=O)N(C)C)cc1NC(=O)c1ccc2ccccc2n1	none
C=CCNC(=S)Nc1sc2c(c1C(=O)OCC)CCN(C(=O)OCC)C2	UBC13 inh 50 | Casp3 UBC13 ctr inactive | UBC13 confirm inconclusive
CCC(=O)Nc1cccc(C(=O)OCC(=O)c2ccccc2Cl)c1	none
C#CCn1c2ccccc2c(=O)n1CCOc1ccccc1OC	none (no result: SENP6 inh, SENP7 inh, SENP8 block-1, Apaf1 inhib, UBC13 inh)
O=C(Nc1ccc2c(c1)OCCO2)c1c(Cl)cccc1Cl	none (no result: SENP6 inh, SENP7 inh, SENP8 block-1, Apaf1 inhib, UBC13 inh)
COc1cc2oc(-c3ccc(O)cc3)cc(=O)c2c(OC)c1O	none
C#CCOCCOCCOCCNc1nc(N2CCN(C(=O)[C@H]([C@@H](C)CC)n3cc(CCCN=C(N)N)nn3)CC2)nc(N2CCN(C(=O)[C@H](CCCCN)n3cc(CCC(=O)O)nn3)CC2)n1	none
CCOC(=O)c1c(C)n(-c2ccc(C)cc2)c2ccc(OCC(O)CNCCCO)cc12 (stereo not drawn)	UBC13 inh 62.0 | Casp3 UBC13 ctr inactive | UBC13 confirm 64.3
CCc1nc2ccc(C(=O)Nc3ccc(OC)c(OC)c3)cn2c1N(C)Cc1cccs1	none (no result: SENP6 inh, SENP7 inh, SENP8 block-1, Apaf1 inhib, UBC13 inh)
Cc1cc(=O)n2ccccc2c1C#N	none
NC(Cc1ccc(F)cc1)c1csc(Nc2ccc(C(=O)c3ccccc3)cc2)n1 (stereo not drawn)	none (no result: SENP6 inh, SENP7 inh, SENP8 block-1, Apaf1 inhib, UBC13 inh)
CCOc1cc(C2C(C#N)=C(N)Oc3n[nH]c(-c4ccccc4)c32)ccc1O (stereo not drawn)	UBC13 inh 83.0 | Casp3 UBC13 ctr inactive | UBC13 confirm 99.6
C#CCOCCOCCOCCNc1nc(N2CCN(C(=O)CCCCCCCCCCNC(=O)[C@H](CCCCN)n3cc(CCCC(=O)O)nn3)CC2)nc(N2CCN(C(=O)CCCCCCCCCCNC(=O)[C@H](CCCCN)n3cc(CCCC(=O)O)nn3)CC2)n1	UBC13 inh 45.3 | Casp3 UBC13 ctr inactive | UBC13 confirm inactive
Cc1nc2ccccn2c1C(=O)N/N=C/c1ccccc1[N+](=O)[O-]	UBC13 inh 63 | Casp3 UBC13 ctr inactive | UBC13 confirm inactive
COC(=O)[C@@]12C[C@@H](CC(=O)NCC3CCCCC3)C(=O)N(Cc3ccc4c(c3)OCO4)C1=CCC(C)(C)C2	none (no result: SENP6 inh, SENP7 inh, SENP8 block-1, Apaf1 inhib, UBC13 inh)
CCN(CC)c1ccc(/C=C2\CCC(/C=N/NC(=O)c3ccc(=O)n(C)c3)=C2N2CCOCC2)cc1	UBC13 inh 53 | Casp3 UBC13 ctr inactive | UBC13 confirm inactive
Cc1cc[n+](-c2[nH]c(=O)sc2/C=N/NC([S-])=Nc2ccccc2)cc1C	none
COc1ccc(-c2cn3cc(C(F)(F)F)cc(Cl)c3n2)cc1	none
O=C(CSc1nc2ccsc2c(=O)n1Cc1ccc(C(=O)O)cc1)NCC1CCCO1 (stereo not drawn)	UBC13 inh 69.1 | Casp3 UBC13 ctr inactive | UBC13 confirm 76.6
CCc1cnc(Nc2nc(C(N)Cc3ccc(F)cc3)cs2)nc1 (stereo not drawn)	none (no result: SENP6 inh, SENP7 inh, SENP8 block-1, Apaf1 inhib, UBC13 inh)
COc1cc2oc(-c3ccc(O)cc3)cc(=O)c2c(O)c1OC	none
CSCCC(NC(=O)c1ccccc1Br)C(=O)NNC(=O)c1csc(N2CCOCC2)n1 (stereo not drawn)	UBC13 inh 50 | Casp3 UBC13 ctr inactive | UBC13 confirm 52
Nc1ccc(OCCCc2c(N)nc(N)nc2N)cc1	UBC13 inh 46.9 | Casp3 UBC13 ctr inactive | UBC13 confirm 63.6

Bioassay records as filed in PubChem BioAssay.
